# Bioassay records from PubChem.
# PGC1a acetyl inh = modulators of PGC1a acetylation; inhibition, % at 15.6 µM; U2OS PGC1a acetylation, AlphaScreen anti-acetyl-lysine; with virally co-expressed GCN5 acetyltransferase; actives 0.17% (n = 350,000); AID 651687;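 active means every replicate shows inhibition of at least 40%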;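 further: 0% = neutral control wells and 100% = positive control wells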
# F508del corr = correctors of CFTR F508del function in bronchial epithelial cells. activity (quench increase), % at 7.58 µM. AID 720511. CFBE cells, YFP halide quenching; stimulated with forskolin plus potentiator P3; % fluorescence drop versus neutral controls. actives 0.36% (n = 350,000);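 active means mean added fluorescence quench of at least 8% versus neutral control, with both replicates also reaching 8%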;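 further: cells transiently co-express mutant CFTR-F508del with the halide-sensitive YFP; corrector assay measuring rescue of mutant channel to the surface after 24 h compound exposure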
# ARNT TACC3 PPI = disrupts binding between human ARNT and TACC3; Q9Y6A5; AlphaScreen His-ARNT PAS-B/GST-TACC3 binding, luminescence; TACC3 fragment carries E629A point mutation; inhibition, % at 9.99 µM; actives 0.66% (n = 390,000); AID 623870;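 active means mean inhibition of replicates at least 50% and at least half of replicates each reaching 50%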;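 further: 0% = complete ARNT plus TACC3 wells and 100% = ARNT alone without TACC3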
# miR-122 sensor = inhibitors of miR-122 in Huh7 cells. Huh7 miR-122 Renilla luciferase sensor, 48 h; neutral wells = 0, positive control = 100. activation (reporter increase), % at 12.5 µM. actives 0.3% (n = 340,000). AID 602342;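 active means mean replicate activation score at least 90 and every replicate individually at or above 90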;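 further: higher luciferase means less miR-122 activity so hits act as miR-122 inhibitors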
# CAL PDZ FP-1 = blocks peptide binding to human CAL PDZ domain; Q9HD26; purified CAL PDZ, TMR-peptide fluorescence polarization, 1 h; inhibition, % at 20 µM; actives 0.02% (n = 330,000); AID 504414;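 active means highest replicate inhibition of at least 40%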;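 further: plate controls were DMSO neutral control wells for no effect and unlabeled competitor peptide control wells for full effect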
#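 Read-out basis: mP drop reported as inhibition | Assay system: Tagged CAL PDZ protein CerCALP, purified | Benchmarks: Unlabelled peptide for full inhibition, DMSO wells as neutral | Schedule: 1 h incubation at room temperature before polarization reading | Buffer or medium: Sodium phosphate/NaCl buffer pH 7.4 with TCEP, IgG, Thesit | Doses: Single point, 20 µM | Measured by: Fluorescence polarization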
# CAL PDZ FP-2 = CAL PDZ (human) peptide binding inhibition; Q9HD26; purified CAL PDZ, TMR-peptide fluorescence polarization, 1 h; inhibition, % at 24.9 µM; actives 0.92% (n = 300,000);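 active means mean inhibition of at least 30% with at least half of replicates also reaching 30%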;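 further: 0% = DMSO neutral control and 100% = excess unlabeled competitor peptide PRC23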
# AlphaScreen ctr = counter-screen for ARNT/TACC3 inhibitors: AlphaScreen artifacts | AC50, µM (titrated, usually from 68 µM), for inactives: at the top dose activity change, negative = signal decrease | actives 50% (n = 1,200) | shares compounds with ARNT TACC3 PPI | His-ARNT PASB-GST AlphaScreen artifact counter-screen, luminescence;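 active means every separate test run was called active for a drop in luminescence, with AC50 within twice the top valid dose, actives reach about 71 µM in these data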
# * hit, by the source's call; · = not tested or not shown; [ ] = dose if it differs, or a comment. Compounds with a hit are over-represented: about 1.7% of the library has one in this group of screens.
SMILES,PGC1a acetyl inh,F508del corr,ARNT TACC3 PPI,miR-122 sensor,CAL PDZ FP-1,CAL PDZ FP-2,AlphaScreen ctr
O=C(C[C@@H]1C=C[C@H](NC(=O)CC2CC2)[C@@H](CO)O1)NCc1ccccc1,·,1.5,·,·,·,·,·
CC(=O)N(C)C[C@H]1Oc2cc(C#Cc3ccccc3)ccc2S(=O)(=O)N([C@H](C)CO)C[C@@H]1C,11.4,0.3,13.1,18.4[16.7 µM],·,·,·
Nc1nc(CN2CCN(Cc3ccccc3)CC2)nc(Nc2ccc3c(c2)OCCO3)n1,·,·,59.9*,·,0.2,-4.5,-24.1%
COc1ccc2c3c([nH]c2c1)[C@H](CO)N(C(=O)CN(C)C)CC31CCN(Cc2ccccc2)CC1,-15.5,0.5,·,·,·,·,·
Cc1ccc(N(C)S(=O)(=O)c2cccc(C(=O)Oc3ccc4c(C)cc(=O)oc4c3)c2)cc1,·,·,52.8*,·,0.2,-0.5,-20.9%
COc1cc(CNCc2ccccn2)ccc1OCc1ccc(Cl)cc1,-13.3,·,52.7*,1.1,-0.1,3.9,-30.0%
CCOc1ccc2c(c1)C(N(CCN1CCOCC1)C(=O)Nc1ccccc1)CC(C)(C)O2 (stereo not given),0.2,2.5,57.5*,0.7,-1.6,12.6,-7.8%
CCCC(=O)Nc1ccc2c(c1)C(=O)N(C)C[C@@H](OC)[C@@H](C)CN(Cc1cccc(F)c1)[C@@H](C)CO2,-1.9,-0.3,0.5,0.2[16.7 µM],·,·,·
COc1cc(/C=N/Nc2nn3cnnc3c3ccccc23)ccc1O,-2.3,·,50.0*,2.5,1.2,0.9,-30.0%
C[C@@H]1CN([C@H](C)CO)C(=O)Cc2cc(NC(=O)CCCCCC(=O)Nc3ccccc3N)ccc2O[C@H]1CN(C)CC1CCCCC1,-6.5,-1.0,4.2,-7.9[16.7 µM],·,·,·
Oc1ccc(CN2CCC(Cc3ccccc3)CC2)c2cccnc12,·,·,·,·,·,·,4.96µM*
COc1ccc(Nc2nc(N)nc(CN3CCOCC3)n2)cc1,-6.8,·,39.6*,-6.7,-2.7,-3.5,-0.5%
CCC1CCCCN1S(=O)(=O)c1ccc(NC(=O)CSc2ncccc2C(=O)O)cc1 (stereo not given),-5.4,·,44.4*,-6.5,-0.5,-6.1,13.7µM*
Cn1cccc1C(=O)Nc1nc(-c2ccccn2)cs1,1.4,·,62.9*,6.1,-1.7,-5.9,20.1µM*
CO[C@@H]1CN(C)C(=O)c2ccc(NC(=O)c3ccccn3)cc2OC[C@@H](C)N(Cc2ccccn2)C[C@H]1C,0.0,-1.7,95.3*,6.1[16.7 µM],·,·,19.6µM*
COc1ccc(NC(=O)Nc2ccc3c(c2)CC(=O)N([C@H](C)CO)C[C@H](C)[C@@H](CN(C)Cc2ccc(Oc4ccccc4)cc2)O3)cc1,-10.3,2.1,54.6*,-9.2[16.7 µM],·,·,18.7µM*
C[C@@H]1CN([C@H](C)CO)C(=O)Cc2cc(N(C)C)ccc2O[C@H]1CN(C)Cc1ccc(Oc2ccccc2)cc1,-2.2,-1.4,52.4*,5.9[16.7 µM],·,·,15.4µM*
COc1ccc(C(=O)Nc2nc(-c3ccccn3)cs2)cc1S(=O)(=O)N1CCOCC1,17.7,5.7,61.6*,10.9,-2.9,-4.9,9.69µM*
O=C(O)C1Nc2c(O)cc(Cl)c([N+](=O)[O-])c2C2C=CCC12 (stereo not given),·,0.2,57.6*,·,0.4,3.7,31.5µM*
CC[C@@]1(O)C(=O)OCc2c1cc1n(c2=O)Cc2cc3c(N)cccc3nc2-1,·,1.5,-5.1,·,0.7,-2.1,·
O=C(C[C@H]1CC[C@H]2[C@@H](COC[C@@H](O)CN2Cc2cccc(Cl)c2)O1)NCC1CCCCC1,-8.3,-0.5,0.0,-4.8[16.7 µM],·,·,·
CC(C)C(=O)Nc1ccc2c(c1)C(=O)N(C)[C@H]1CC[C@H](CC(=O)NCc3ccccc3F)O[C@H]1CO2,-6.3,-1.5,4.7,-20.0[16.7 µM],·,·,·
CC(OC(=O)c1ccc(Cl)nc1)C(=O)NC1CCCC1 (stereo not given),5.6,1.5,·,·,-1.0,-0.4,·
N[C@H]1CC[C@@H](CCn2cc(-c3ccccn3)nn2)O[C@H]1CO,9.4,2.7,74.8*,1.3[16.7 µM],·,·,6.03µM*
CC1CN(Cc2ccc(O)c3ncccc23)CC(C)O1 (stereo not given),·,·,·,·,·,·,4.69µM*
SMILES,PGC1a acetyl inh,F508del corr,ARNT TACC3 PPI,miR-122 sensor,CAL PDZ FP-1,CAL PDZ FP-2,AlphaScreen ctr
Oc1c(I)cc(I)c2cccnc12,6.7,3.2,54.8*,-15.9,0.7,1.6,49.5µM*
O=C(C[C@H]1C[C@@H]2c3cc(NC(=O)Nc4ccccc4F)ccc3O[C@@H]2[C@H](CO)O1)NCc1ccc(Oc2ccccc2)cc1,-1.8,-1.7,5.6,-4.7[16.7 µM],·,·,·
O=S(=O)(N[C@H]1CC[C@@H](CCn2cc(-c3ccccn3)nn2)O[C@H]1CO)c1cccc(F)c1,2.2,1.8,88.1*,·,·,·,39µM*
O=C(COC(=O)c1ccc([N+](=O)[O-])s1)NCc1ccccc1,·,·,26.4*,·,-2.1,3.2,-2.6%
COc1ccc(S(=O)(=O)NC2CC3CCC2C3)cc1 (stereo not given),-9.1,-1.6,-1.7,40.9,-0.3,-3.4,·
COc1ccc(-c2nc(C#N)c(N3CCCCC3)o2)cc1,0.6,-0.7,53.7*,-6.4,-2.3,-2.6,70.9µM*
COc1cc(CCNc2ccc3nnc(-c4ccccc4)n3n2)cc(OC)c1OC,-31.5,-4.9,55.8*,-7.9,-6.0,·,68.5µM*
COc1ccc(S(=O)(=O)Nc2ccc3c(c2)CC(=O)N([C@H](C)CO)C[C@@H](C)[C@@H](CN(C)S(=O)(=O)c2c(C)noc2C)O3)cc1,-0.6,-2.6,-5.8,-1.4[16.7 µM],·,·,·
C[C@H](CO)N1C[C@H](C)[C@@H](CN(C)C)Oc2cc(-c3cccnc3)ccc2S1(=O)=O,9.6,0.6,9.9,10.4[16.7 µM],·,·,·
COc1ccc(-[n+]2c(C)cc(/C=C3\Sc4ccccc4N3C)cc2C)cc1,·,-6.4,·,·,3.9,-0.5,·
COc1cc(NC(=O)CNC(c2ccccc2)c2ccccc2)cc(OC)c1OC,-6.2,0.5,4.3,-7.8,-0.9,2.6,·
COc1cccc(C(=O)Oc2c(CN3CCOCC3)cc(Cl)c3cccnc23)c1,·,·,77.5*,-13.7,0.1,-1.4,57.8µM*
O=c1c(CN2CCN(c3ccccn3)CC2)coc2ccccc12,·,3.0,0.9,·,-2.3,1.9,·
OCCN1CCN(Cc2cc(Cl)c3cccnc3c2O)CC1,16.1,·,63.3*,3.5,·,-7.2,8.47µM*
CO[C@H]1CN(C)C(=O)c2ccc(NC(C)=O)cc2OC[C@H](C)N(C(=O)c2ccccc2)C[C@@H]1C,11.0,0.7,1.4,·,·,·,·
COCCn1c(N)c(C(=O)NCc2cccs2)c2nc3ccccc3nc21,-24.8,·,51.0*,2.0,-0.9,·,-25.0%
O=C(CN1CCCCCCC1)N/N=C/c1ccc(F)c(F)c1,·,·,54.5*,·,-1.3,3.3,-5.4%
CN(C)C(=O)[C@@H]1[C@@H](CO)[C@@H]2Cn3c(ccc(-c4ccccc4)c3=O)[C@H]1N2C(=O)C1CCCC1,·,-2.2,10.1,-2.2[16.7 µM],·,·,·
C[C@@H]1CN([C@@H](C)CO)C(=O)Cc2cc(NC(=O)Nc3cccc4ccccc34)ccc2O[C@H]1CN(C)Cc1ccc(Oc2ccccc2)cc1,-13.1,1.1,72.0*,-0.8[16.7 µM],·,·,14.1µM*
O=C(Nc1nnc(-c2cccs2)o1)c1ccco1,0.9,-3.0,51.1*,-0.1,-0.7,·,-19.8%
O=C(CNS(=O)(=O)c1ccc([N+](=O)[O-])cc1)N/N=C/c1ccc(O)cc1O,-18.2,2.8,62.7*,-12.9,·,34.5*,-13.4%
